Assay results taken from ChEMBL document CHEMBL1144149, “DNA polymerase beta inhibitors from Tetracera boiviniana” (J Nat Prod, 1999).

Assays:
[1] = system: P388D1; assay: Potentiation of 75 nM bleomycin induced cytotoxicity in mouse P388D1 cells at 10 uM assessed as cell viability after 6 hrs by trypan blue exclusion assay; format: functional
Summary of the method: (§1)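 P-388D1 suspension cells were grown in DMEM (4500 mg glucose/L) with 10% donor horse serum and antibiotics at 37 °C in 5% CO2. Cells at ca. 5 × 10^5 cells/mL were stabilized for 1 h, then exposed to compound alone or together with 75 nM bleomycin (blenoxane) for 6 h. Final DMSO was 0.25%. Viability was read by trypan blue exclusion as % of control.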

[2] = Cytotoxicity against mouse P388D1 cells at 10 uM after 6 hrs by trypan blue exclusion assay; format: functional; summary of the method: as §1
[3] = biological target: DNA polymerase beta (Rattus norvegicus) (UniProt P06766); conditions: 10 ug/mL
[4] = biological target: DNA polymerase beta (Rattus norvegicus) (UniProt P06766); conditions: 50 ug/mL

Compound: C=C(C)[C@@H]1CC[C@]2(C(=O)O)CC[C@]3(C)[C@H](CC[C@@H]4[C@@]5(C)CC[C@H](O)C(C)(C)[C@@H]5CC[C@]43C)[C@@H]12 [BETULINIC ACID]
- Activity [1]: 70%
- Activity [2]: 99%
- inhibition [3]: 63%
- inhibition [4]: 96%
